T cruzi repl – inhibitors of intracellular T. cruzi growth, primary screen, luminescence, NIH3T3 host cells; AID 1885, 2009; 300,000 compounds, 1.4% hits; T. cruzi beta-gal in NIH3T3, 90 h; inhibition, % (concentration not given with the values);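 active = mean inhibition across valid replicates above about 55%, limit read from the data; inconclusive = mean below that limit but half or more replicates reach it; inactive = mean below it, under half of replicates reach it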;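 also: signal also drops with host cell toxicity which is not excluded here; 0% = plate median of DMSO wells and 100% = zero luminescence signal; higher percent means less beta-gal luminescence so fewer parasites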
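System: Mouse NIH/3T3 fibroblasts infected with β-gal-expressing T. cruzi Tulahuen C4 | Quantity: NIH/3T3 cells, 5,000 per well | Reagent: 5000 reporter trypomastigotes per well | Dosing: Compound pinned at 50 nL/well, DMSO | Schedule: 3 h host attachment, then at least 90 h co-culture | Detection: GalScreen luminescence, 60 min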
SKKanGAS inh – S. pyogenes SKKanGAS growth inhibitors in kanamycin, primary screen, streptokinase expression inhibitor project, SKKanGAS strain, BacTiter-Glo luminescence; 6 h; inhibition, % at 7.5 µM; 300,000 compounds, 1.3% hits;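 active = mean replicate score, as percent of positive control median, at least 50; inconclusive = mean below 50 but one replicate at or above 50; inactive = mean and every replicate below 50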;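 also: strain carries kanamycin resistance gene driven by streptokinase promoter and grows in 40 µg/ml kanamycin; loss of luminescence reflects streptokinase promoter inhibition or plain growth inhibition; 0% = median of DMSO wells and 100% = positive control at its reference dose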
CSC inhib – cancer stem cell viability inhibitors, primary screen, luminescence; cancer stem cell-like cells viability; inhibition, % at 7.5 µM; 300,000 compounds, 1.1% hits; AID 2717, 2010; in the data active = inhibition above about 75%; inconclusive = no clear call, values can overlap the other calls; tested in HMLE shEcad cells
Mdm2 MdmX PPI – inhibitors of human Mdm2-MdmX association, primary screen, cell-based, luminescence, split luciferase, SaOS-2, uHTS; 330,000 compounds, 3% hits; inhibition, % at 8 µM; Protein Mdm4 (Homo sapiens) + E3 ubiquitin-protein ligase Mdm2 (Homo sapiens), …; SaOS-2 split-luciferase Mdm2/MdmX complementation;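 active = inhibition of at least 50% at 8 µM in the primary screen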
Target sequence (O15151 whole entry, looked up): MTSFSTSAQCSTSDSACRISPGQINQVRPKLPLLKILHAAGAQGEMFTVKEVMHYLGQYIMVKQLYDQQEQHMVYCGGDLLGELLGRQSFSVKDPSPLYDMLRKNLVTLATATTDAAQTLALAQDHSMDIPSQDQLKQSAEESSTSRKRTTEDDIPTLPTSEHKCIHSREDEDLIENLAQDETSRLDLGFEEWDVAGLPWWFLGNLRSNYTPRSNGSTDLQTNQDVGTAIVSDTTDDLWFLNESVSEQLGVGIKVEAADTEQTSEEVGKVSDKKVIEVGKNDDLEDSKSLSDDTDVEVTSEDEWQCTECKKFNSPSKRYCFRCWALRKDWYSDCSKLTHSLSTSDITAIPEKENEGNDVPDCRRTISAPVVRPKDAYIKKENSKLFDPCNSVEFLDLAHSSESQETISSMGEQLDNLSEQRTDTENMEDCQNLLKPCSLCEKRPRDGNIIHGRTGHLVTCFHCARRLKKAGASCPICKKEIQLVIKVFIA
Target sequence (Q00987 whole entry, looked up): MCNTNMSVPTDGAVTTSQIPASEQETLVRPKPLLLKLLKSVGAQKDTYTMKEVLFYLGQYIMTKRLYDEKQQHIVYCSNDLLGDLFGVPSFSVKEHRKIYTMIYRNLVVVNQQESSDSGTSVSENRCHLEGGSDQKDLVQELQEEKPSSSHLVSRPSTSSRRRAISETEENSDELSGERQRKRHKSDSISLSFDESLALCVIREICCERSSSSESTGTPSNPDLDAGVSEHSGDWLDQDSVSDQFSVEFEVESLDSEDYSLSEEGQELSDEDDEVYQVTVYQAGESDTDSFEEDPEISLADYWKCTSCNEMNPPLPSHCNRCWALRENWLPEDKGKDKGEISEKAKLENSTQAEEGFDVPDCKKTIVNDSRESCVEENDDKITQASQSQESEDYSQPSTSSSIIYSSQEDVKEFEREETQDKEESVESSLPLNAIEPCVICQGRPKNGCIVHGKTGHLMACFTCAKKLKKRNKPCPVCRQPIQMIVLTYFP
Calb FLC – C. albicans growth inhibition with fluconazole, primary screen, CaCi-2 strain, Alamar Blue fluorescence. C. albicans CaCi-2 + fluconazole, 48 h. growth inhibition, % (no concentration beside the values). 300,000 compounds, 0.57% hits. AID 1979, 2009;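 active = growth inhibition above about 58% in most replicates, limit read from the data, passing the limit was not always enough; inconclusive = exactly half the replicates above a set limit; inactive = most replicates below a set limit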;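 also: all wells also contain fluconazole at 8 µg/ml as a sub-toxic cotreatment; 0% = median of DMSO wells and 100% = median of geldanamycin control wells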
Beta apoptosis – inhibitors of cytokine-induced beta cell apoptosis, primary screen, luminescence; protection from apoptosis, % (concentration not given with the values); 300,000 compounds, 0.8% hits; INS-1E cytokine-induced death, ATP luminescence, 48 h; percent of positive-control rescue, neutral wells zero;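 active = Every replicate reaches about 75%, or at least half do and their mean reaches it too, limit read from the data; inconclusive = At least half of replicates reach the limit but their mean does not; inactive = Under half of replicates reach the limit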;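 also: 0% = cytokine-treated negative control wells and 100% = positive control rescue; higher means more ATP so stronger rescue from cytokine killing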
Mdm2 MdmX conf – Mdm2-MdmX complex disruptors, retested hits, confirmation, luminescence, single concentration; shares compounds with Mdm2 MdmX PPI; Mdm2-MdmX binding, luminescent assay; inhibition, % at 8 µM; 10,000 compounds, 55% hits; in the data active = inhibition above about 40%
Full FLuc ctr – full-length luciferase signal inhibition, confirmation, counter-screen for Mdm2/MdmX interaction inhibitor project, cell-based, single concentration, SaOS-2; shares compounds with Mdm2 MdmX PPI; SaOS-2 full-length luciferase counterscreen, luminescence; inhibition, % at 8 µM; 6,200 compounds, 77% hits; AID 504607, 2011;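 active = mean inhibition at 8 µM reaching about 37%, which flags the compound as non-specific, limit read from the data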;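 also: p53-null SaOS-2 cells with luciferase driven by a doxycycline-inducible promoter; compound on cells about two nights before reading with doxycycline added after day one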
Active calls of the source: *; ? = inconclusive; . = no result shown. In the library only some 5.7% were active in any assay of this set; here they are far more common.

SMILES | T cruzi repl | SKKanGAS inh | CSC inhib | Mdm2 MdmX PPI | Calb FLC | Beta apoptosis | Mdm2 MdmX conf | others
O=C(CCCc1ccccc1)c1ccc2c(c1)OCCO2 | -2.6 | 9.6 | -0.4 | 90.2* | -8.0 | -5.3 | 88.0* | Full FLuc ctr=56.5*
CCOC(=O)CSc1ccc2nnc(CCNS(=O)(=O)c3ccc(C)cc3)n2n1 | -2.2 | -26.2 | -5.9 | 11.6 | -2.3 | 1.2 | .
CN(C)S(=O)(=O)n1cc(/C=C(\NC(=O)c2ccccc2Cl)C(=O)N2CCOCC2)c2ccccc21 | -14.2 | -3.8 | -0.6 | 62.4* | 34.5 | -0.5 | -4.7
COc1cc(OC)c2c(-c3cccc(-c4sccc4C(C)=O)c3)cc(=O)oc2c1 | . | . | . | 71.9* | . | . | 54.5* | Full FLuc ctr=55.1*
O=C1/C(=C/c2ccccc2)CCC1C1CCCC1 (configuration not stated) | 1.2 | -0.8 | -2.9 | -1.1 | -41.0 | -5.1 | .
CCN(CC)S(=O)(=O)c1ccc(N2CCOCC2)c(NC(=O)c2[nH]c(C)c(C(C)=O)c2C)c1 | . | . | -14.3 | 82.7* | . | 0.0 | 40.9* | Full FLuc ctr=67.6*
CC(C)n1c(/C=C/[C@@H](O)C[C@@H](O)CC(=O)O)c(-c2ccc(F)cc2)c2ccccc21 | -11.4 | 3.1 | 15.6 | 59.0* | 47.2 | 8.3 | 49.5* | Full FLuc ctr=107.9*
S=C1NC2=C(CCC/C2=C\c2ccccc2)C(c2ccccc2)N1 (configuration not stated) | 24.5 | -6.5 | 14.8 | 18.8 | -38.4 | -1.3 | .
COc1ccccc1-c1oc2ccccc2c1C#CC1(O)CCCCC1 | . | . | 65.3 | 1.7 | . | -5.8 | .
COc1ccc2nc(-c3ccc(Cl)cc3)cc(C(=O)O)c2c1 | 4.6 | -1.9 | -6.2 | -4.9 | 2.9 | -1.7 | .
O=C(CCNC(=O)C1CCN(S(=O)(=O)c2ccccc2)CC1)NCc1ccc(Cl)cc1Cl | 36.7 | -2.2 | -7.9 | 18.8 | -4.5 | . | .
COc1cc2c(cc1OC)CN(C(=O)c1cccc(S(=O)(=O)N3CCc4ccccc43)c1)CC2 | . | . | 33.5 | 90.2* | . | 1.2 | 59.4* | Full FLuc ctr=85.7*
Cc1oc(-c2ccccc2)nc1C(=O)N1CCN(c2ccc(F)cc2)CC1 | 3.6 | -0.7 | -1.7 | -16.0 | 34.9 | -2.5 | .
CCn1c(CC(=O)Nc2ccc(C)c(Cl)c2)nnc1SCC(=O)Nc1nc(C)cs1 | 13.5 | 4.1 | 0.3 | 62.8* | -0.9 | -5.2 | -1.9
CCOC(=O)c1c(C)[nH]c(C(=O)OCC(=O)NCc2ccc(OC)c(OC)c2)c1C | . | . | 8.4 | 3.4 | . | 3.4 | .
COCCN(Cc1cc2cc(C)cc(C)c2nc1Cl)C(=O)Nc1ccccc1 | -26.8 | -3.7 | 63.8 | 44.6 | 4.0 | 15.7 | .
O=C1NC[C@H](c2ccccc2)OC(=O)[C@@H](Cc2ccc(F)cc2)CC/C=C/C[C@@H]1CC(=O)N(CCO)Cc1ccccc1 | . | . | -5.3 | 6.8 | . | 0.1 | .
CCC(C)(C)C1CCc2[nH]nc(C(=O)NCCNC(=O)OC(C)(C)C)c2C1 (configuration not stated) | . | . | . | 26.0 | . | 0.6 | .
COc1ccc(-c2oc3ccc(-c4ccc5c(c4)OCO5)cc3c2C#CC2(O)CCCCC2)cc1 | 27.6 | 32.1 | 19.6 | 65.0* | 12.8 | . | 29.1
CCn1c(=O)c(=O)[nH]c2c(=O)oc3ccc(S(=O)(=O)Nc4ccccc4)cc3c21 | -6.0 | 16.3 | -6.9 | 14.5 | 2.1 | -3.0 | .
COc1cc2ccccc2cc1C(=O)N(CCN(C)C)c1nc2c(OC)ccc(OC)c2s1 | 19.7 | 18.8 | 37.2 | 60.6* | 37.4 | -1.0 | 22.4 | Full FLuc ctr=66.3*
COc1ccc(-c2csc(NC(=O)CSC(C)C(=O)Nc3cc(C)on3)n2)cc1OC (configuration not stated) | . | . | . | 14.1 | . | 1.5 | .
CC(=O)/C(=N/Nc1ccccc1)Sc1nnc(C(O)c2ccccc2)n1-c1ccccc1 (configuration not stated) | 9.1 | 0.2 | -6.2 | -11.7 | -15.9 | -2.5 | .
COc1cccc(C=Nc2cc(C)cc(C)c2)c1O | 0.5 | 1.2 | -11.8 | 3.6 | -14.5 | -12.2 | .
O=[N+]([O-])c1ccc2nc(-[n+]3c(-c4ccccc4)cc(-c4ccccc4)cc3-c3ccccc3)[nH]c2c1 | 57.6* | 1.0 | 31.5 | 80.9* | 68.9 | 44.8 | 61.9* | Full FLuc ctr=56.7*
SMILES | T cruzi repl | SKKanGAS inh | CSC inhib | Mdm2 MdmX PPI | Calb FLC | Beta apoptosis | Mdm2 MdmX conf | others
CC(C)C[C@@H](CO)N(Cc1ccccc1)S(=O)(=O)N(Cc1ccccc1)[C@@H](CO)CC(C)C | . | . | 125.6* | 82.6* | . | 12.3 | -20.3
CC(C)CCN(C(=O)CCCSc1nc2ccccc2[nH]1)c1c(N)n(Cc2ccccc2)c(=O)[nH]c1=O | 9.3 | 26.3 | -2.3 | 10.0 | -12.2 | 0.2 | .
CCSc1nc2sc3c(c2c(=O)[nH]1)CCCC3 | -9.6 | 0.2 | -9.5 | 24.7 | 9.6 | -2.4 | .
O=C(Nc1ccc(N2CCN(C(=O)c3ccco3)CC2)cc1)c1ccc([N+](=O)[O-])cc1Cl | 34.1 | 5.2 | 6.5 | 23.3 | 0.7 | 0.7 | .
Cc1cc(C)n(-c2nc(Nc3ccccc3C)nc(-n3nc(C)cc3C)n2)n1 | 69.9* | 97.6* | 9.6 | 66.5* | 51.1 | . | 20.6
CN(Cc1nc2ccccc2c(=O)[nH]1)C(=O)c1cccc(S(=O)(=O)N2CCc3ccccc32)c1 | . | . | 23.8 | 80.9* | . | 6.1 | 55.0* | Full FLuc ctr=67.6*
CCSc1ccc2c(c1)N(CCCN1CCN(C)CC1)c1ccccc1S2 | . | . | 77.5* | 60.3* | . | 7.7 | 21.2

Assay outcomes deposited in PubChem BioAssay by several laboratories.
